A word on the Inhibition: it is the relative decrease from the control value, in per cent. Broadly, the inhibition is how much of the control response was suppressed.

Test [1] concerns the target T1, Histamine H2 receptor (Cavia porcellus, UniProt P47747). The experiment in a line: Compound was evaluated in vitro inhibitory activity against histamine H2 receptor in isolated Guinea pig right atria. As to conditions: read-out: pA2 (converted).
Test [2] has as its system Rattus norvegicus. The experiment in a line: In Vivo gastric Mucosal protective activity against gastric mucosal lesions induced by 0.6 N HCl in rats. (200 mg/kg, po). The format is functional, Gastric mucosa. The method, boiled down: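 Oral dosing at 200 mg/kg, 1.5 h before 1 mL of 0.6 N HCl, in male Donryu or Wistar rats (150-230 g) deprived of food and water 24 h. Killed 1 h later. Stomach formalin-fixed and glandular lesion length scored against vehicle. Percent inhibition given as mean ± SE.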

Test [3] deals with T1, Histamine H2 receptor. Nature of the test: In vitro inhibitory activity against histamine H2-receptor in isolated Guinea pig right atria. As to conditions: read-out: pA2 (converted).
Test [4] has as its system Rattus norvegicus. Nature of the test: In vivo gastric mucosal protective activity against gastric mucosal lesions induced by 0.6 N HCl in rats. Also noted: concentration or dose not given beside the values. It counts as functional, Gastric mucosa. In short, it runs like this:
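Male Donryu or Wistar rats, 150-230 g, deprived of food and water 24 h. Compound given orally (25 mg/kg) 1.5 h before 1 mL 0.6 N HCl po. Killed 1 h after HCl. Stomach fixed with 0.5% formalin, and glandular lesion lengths measured. Percent inhibition compared with vehicle, mean ± SE, 5-10 animals.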

Test [5] deals with Rattus norvegicus. Nature of the test: Gastric antisecretory activity in rat (in vivo). It counts as functional. The method, boiled down:
(§1)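 Male Donryu or Wistar rats, 170-310 g, fasted 24 h. Under urethane anesthesia the pylorus was ligated (acute fistula). Compound, suspended in 1% gum arabic, given intraduodenally after the second gastric juice collection, usually at 10 mg/kg. Acid output compared with vehicle mean. Percent inhibition given as mean ± SE, 2-5 animals per group.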

In test [6] the test system is Rattus norvegicus. Nature of the test: In vivo gastric antisecretory activity in acute fistula rats. The format is functional, Stomach. Also noted: concentration or dose not given beside the values. The method, boiled down:
as §1

Test [7] concerns Rattus norvegicus. Nature of the test: In vivo gastric antisecretory activity in acute fistula rats. It counts as functional, Stomach. In short, it runs like this:
as §1

T1 sequence (P47747 whole entry): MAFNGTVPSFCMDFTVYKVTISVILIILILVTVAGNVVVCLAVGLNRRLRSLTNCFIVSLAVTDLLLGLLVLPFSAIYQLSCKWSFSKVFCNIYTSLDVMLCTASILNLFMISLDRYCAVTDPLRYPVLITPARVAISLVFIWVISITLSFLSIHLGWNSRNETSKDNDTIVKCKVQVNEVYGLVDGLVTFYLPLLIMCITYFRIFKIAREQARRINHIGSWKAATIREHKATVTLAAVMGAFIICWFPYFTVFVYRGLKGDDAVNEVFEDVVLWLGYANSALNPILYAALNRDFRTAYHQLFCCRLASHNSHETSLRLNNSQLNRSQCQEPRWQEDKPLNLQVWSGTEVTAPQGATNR

`CNC(=C[N+](=O)[O-])NCCSCc1ccc(CN(C)C)o1` [RANITIDINE]: at Histamine H2 receptor [1], the Kb is 64.6 nM. In the test on Rattus norvegicus [2], the Inhibition is -16.8%.
`O=C(NCCCOc1cccc(CN2CCCCC2)c1)NC1CCCCC1`: at Histamine H2 receptor [3], the Kb was 43.7 nM. For the same molecule, the Inhibition was 39.3% in the test with Rattus norvegicus [4] and 77.9% in the test on Rattus norvegicus [6]. In addition, the AS activity class in the test with Rattus norvegicus [5] was found to be 3.
Consider `CN/C(=N\CCSCc1nc[nH]c1C)NC#N` [CIMETIDINE], for which the Inhibition in the test with Rattus norvegicus [2] is reported as -42.2%.
For the molecule `O=C(NCCCOc1cccc(CN2CCCCC2)c1)Nc1cccc(C(F)(F)F)c1`, the Kb on Histamine H2 receptor [3] is 813 nM. Besides, the Inhibition in the test on Rattus norvegicus [4] is reported as -4.9%; in the test with Rattus norvegicus [6], 7.8%. In the test on Rattus norvegicus [5], the AS activity class stood at 1.
Turning to `NC(N)=Nc1nc(CSCC/C(N)=N/S(N)(=O)=O)cs1` [FAMOTIDINE], the Kb at Histamine H2 receptor [3] is 100 nM. For the same molecule, the Inhibition in the test on Rattus norvegicus [2] worked out at 7.9%.
`O=C(NCCCOc1cccc(CN2CCCCC2)c1)Nc1ccc(C(F)(F)F)cc1`: the Kb at Histamine H2 receptor [3] was 1700 nM. Further, the Inhibition with Rattus norvegicus [4] is listed as 51%; in the test on Rattus norvegicus [6], 3.8%. The same molecule had an AS activity class in the test with Rattus norvegicus [5] of 1.
The corresponding values for `O=C(NCCCOc1cccc(CN2CCCCC2)c1)NCc1ccccc1` are 347 nM, 61%, 54.2% and 2.
The like results for `Cc1ccc(NC(=O)NCCCOc2cccc(CN3CCCCC3)c2)cc1` were, in that order, 631 nM, 40.1%, -45.5% and 1.
The corresponding values for `COc1ccc(OC)c(NC(=O)NCCCOc2cccc(CN3CCCCC3)c2)c1` are 158 nM, 34.7%, -30.8% and 1.
For `COc1cccc(NC(=O)NCCCOc2cccc(CN3CCCCC3)c2)c1`, the Kb on Histamine H2 receptor [3] is 200 nM. Further, the figures for the Inhibition in the test with Rattus norvegicus [4] and in the test with Rattus norvegicus [6] were 48.2% and 53.2%, respectively. In addition, in the test with Rattus norvegicus [5], the AS activity class was determined as 2.
The corresponding values for `O=C(NCCCOc1cccc(CN2CCCCC2)c1)NC1CC1` are 47.9 nM, 49.4%, 87.5% and 3.
The corresponding values for `CC(C)(C)NC(=O)NCCCOc1cccc(CN2CCCCC2)c1` are 2090 nM, 28.5%, -56% and 1.
The like results for `CCNC(=O)NCCCOc1cccc(CN2CCCCC2)c1` [DALCOTIDINE] were, in that order, 40.7 nM, 77.9%, 71.8% and 3.
As for `O=C(NCCCOc1cccc(CN2CCCCC2)c1)Nc1ccc2c(c1)OCO2`, the Kb at Histamine H2 receptor [3] was 288 nM. Besides, the Inhibition in the test with Rattus norvegicus [4] is recorded as 47.1%; in the test with Rattus norvegicus [6], 48.9%. The same molecule registered an AS activity class in the test with Rattus norvegicus [5] of 2.
The corresponding values for `O=C(NCCF)NCCCOc1cccc(CN2CCCCC2)c1` are 85.1 nM, 36%, 98.7% and 3.
The corresponding values for `COc1ccccc1NC(=O)NCCCOc1cccc(CN2CCCCC2)c1` are 776 nM, 31.7%, -57.4% and 1.
For the molecule `O=C(NCCCOc1cccc(CN2CCCCC2)c1)Nc1ccc([N+](=O)[O-])cc1`, the Inhibition came to 9% with Rattus norvegicus [7] and 23.4% with Rattus norvegicus [4]. The Kb at Histamine H2 receptor [1] was 178 nM. Also, the AS activity class in the test with Rattus norvegicus [5] was 1.
Regarding `CCOc1ccc(NC(=O)NCCCOc2cccc(CN3CCCCC3)c2)cc1`, at Histamine H2 receptor [3], the Kb was 490 nM. The Inhibition with Rattus norvegicus [4] came to 32.7%; with Rattus norvegicus [6], 54.1%. Also, the AS activity class with Rattus norvegicus [5] was 2.
Consider `COc1ccc(N/C(S)=N/CCCOc2cccc(CN3CCCCC3)c2)cc1`, for which, on Histamine H2 receptor [3], the Kb was 4370 nM. Besides, the Inhibition is recorded as 51.6% with Rattus norvegicus [4] and -5.5% in the test with Rattus norvegicus [6].
Regarding `O=C(NCCCOc1cccc(CN2CCCCC2)c1)Nc1ccc(Cl)cc1`, the Kb at Histamine H2 receptor [3] was 631 nM. For the same molecule, the Inhibition came out at 33.9% in the test on Rattus norvegicus [4] and 28.2% in the test on Rattus norvegicus [6]. Besides, the AS activity class with Rattus norvegicus [5] was 1.
The like results for `CNC(=O)NCCCOc1cccc(CN2CCCCC2)c1` were, in that order, 155 nM, 64.7%, 93.3% and 3.
Regarding TEPRENONE, the inhibition in the test on Rattus norvegicus [2] (Gastric mucosa) was determined as 42.7%.
With `O=C(NCCCOc1cccc(CN2CCCCC2)c1)Nc1ccccc1`, at Histamine H2 receptor [3], the Kb was 126 nM. Moreover, the results for the Inhibition with Rattus norvegicus [4] and in the test with Rattus norvegicus [6] were 44.3% and 12.6%, respectively. The same molecule showed an AS activity class in the test on Rattus norvegicus [5] of 1.
The like results for `CCCCNC(=O)NCCCOc1cccc(CN2CCCCC2)c1` were, in that order, 81.3 nM, 67.5%, 83% and 3.
The corresponding values for `COc1ccc(NC(=O)NCCCOc2cccc(CN3CCCCC3)c2)c(OC)c1` are 2240 nM, 55.7%, 13.1% and 1.
The corresponding values for `CCCNC(=O)NCCCOc1cccc(CN2CCCCC2)c1` are 97.7 nM, 73.5%, 96.6% and 3.
As for `COc1ccc(NC(=O)NCCCOc2cccc(CN3CCCCC3)c2)cc1`, the Kb on Histamine H2 receptor [3] was 631 nM. Further, the Inhibition in the test on Rattus norvegicus [4] turned out to be 40.9%; with Rattus norvegicus [6], 73.5%. This molecule also registered an AS activity class in the test on Rattus norvegicus [5] of 3.
The corresponding values for `O=C(NCCCOc1cccc(CN2CCCCC2)c1)Nc1cccc(Cl)c1` are 316 nM, 43.3%, -44.9% and 1.
The like results for `CC(C)NC(=O)NCCCOc1cccc(CN2CCCCC2)c1` were, in that order, 43.7 nM, 72.9%, 71.3% and 3.
Turning to `Nc1cccc(NC(=O)NCCCOc2cccc(CN3CCCCC3)c2)c1`, the Inhibition was 95% in the test on Rattus norvegicus [7] and 47.2% in the test on Rattus norvegicus [4]. Further, on Histamine H2 receptor [1], the Kb was 155 nM. In the test on Rattus norvegicus [5], this molecule came in with an AS activity class of 3.
For the molecule `CC(C)CNC(=O)NCCCOc1cccc(CN2CCCCC2)c1`, the Kb on Histamine H2 receptor [3] was 170 nM. For the same molecule, the Inhibition in the test with Rattus norvegicus [4] is given as 43.3%; in the test with Rattus norvegicus [6], 40.3%. In the test on Rattus norvegicus [5], this molecule gave an AS activity class of 2.
As for `CCC(C)NC(=O)NCCCOc1cccc(CN2CCCCC2)c1` (stereo unspecified), on Histamine H2 receptor [3], the Kb is 95.5 nM. For the same molecule, the figures for the Inhibition with Rattus norvegicus [4] and in the test on Rattus norvegicus [6] were 17.7% and 55.1%, respectively. In the test with Rattus norvegicus [5], this molecule yielded an AS activity class of 2.
With `O=C(NCCCOc1cccc(CN2CCCCC2)c1)Nc1cccc([N+](=O)[O-])c1`, on Histamine H2 receptor [3], the Kb is 269 nM. Moreover, the Inhibition with Rattus norvegicus [4] is 40.9%; in the test with Rattus norvegicus [6], -23.9%. The AS activity class in the test on Rattus norvegicus [5] came out at 1.

For the origin of these results see ChEMBL document CHEMBL1125466, “Synthesis and antiulcer activity of N-substituted N'-[3-[3-(piperidinomethyl)phenoxy]propyl]ureas: histamine H2-receptor antagonists with a potent mucosal protective activity” (J Med Chem, 1992).
